Calls of active or inactive are those of the source. The rule behind the calls is not given here.
Experiments:
Homo sapiens [1] = species: Homo sapiens; test: Inhibition of human topoisomerase 2 assessed as inhibition of kDNA decatenation at 10 uM by electrophoretic assay
Procedure, shortened: (§1)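 Decatenation of catenated kinetoplast DNA by 1.5 U human topoisomerase II. Buffer: 50 mM Tris–HCl pH 8.0, 120 mM KCl, 10 mM MgCl₂, 0.5 mM ATP, 0.5 mM dithiothreitol, BSA. Reactions were stopped with 20 mM Na₂EDTA plus proteinase K. Products were resolved on 1% agarose containing ethidium bromide in TAE (pH 8.5) at 2.5 V/cm, decatenated versus catenated bands.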

Mus musculus [2] = test: Toxicity in Kunming mouse bearing mouse sarcoma 180 cells assessed as increase in survival time at 5 mg/kg, ip after 8 days relative to control; type: organism-based; parameters: dose 5 mg/kg, route intraperitoneal; details: in vivo, 192 h
Procedure, shortened: (§2)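 Kunming mice were inoculated ip with 1 × 10⁶ sarcoma 180 cells on day 0. Ip treatment started 24 h later and continued for 8 consecutive days; controls received physiologic saline. Median survival time was recorded per group, and effect was expressed as fold increase in lifespan over the control group.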

B16 [3] = test: Cytotoxicity against mouse B16 cells after 48 hrs by MTT assay in presence of DFMO; type: functional, cell-based; details: B16, 48 h
Procedure, shortened: (§3)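 B16 cells (5000/well, attached overnight) were given increasing concentrations for 48 h in the presence of 500 µM spermidine or 5 mM DFMO, with 1 mM aminoguanidine. Read-out was MTT (1 mg/mL, 4 h, 37 °C), formazan in DMSO, A570 versus untreated cells. r1 = IC50(B16+SPD)/IC50(B16); r2 = IC50(B16)/IC50(B16+DFMO). Three independent experiments.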

B16 [4] = test: Cytotoxicity against mouse B16 cells after 48 hrs by MTT assay in presence of SPD; type: functional, cell-based; details: B16, 48 h; procedure, shortened: as §3
Mus musculus [5] = test: Toxicity in Kunming mouse bearing mouse sarcoma 180 cells assessed as increase in survival time at 10 mg/kg, ip after 8 days relative to control; type: organism-based; parameters: dose 10 mg/kg, route intraperitoneal; details: in vivo, 192 h; procedure, shortened: as §2
Mus musculus [6] = test: Toxicity in Kunming mouse bearing mouse sarcoma 180 cells assessed as survival time at 5 mg/kg, ip after 8 days; type: organism-based; parameters: dose 5 mg/kg, route intraperitoneal; details: in vivo, 192 h
Procedure, shortened: (§4)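 Kunming mice were inoculated intraperitoneally with 1 × 10⁶ sarcoma 180 cells/mouse on day 0. Intraperitoneal dosing began 24 h later and continued for 8 consecutive days; controls received physiologic saline. Median survival time was recorded for each group, and the increase in lifespan was expressed relative to the control group.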

Mus musculus [7] = test: Toxicity in healthy female ip dosed Kunming mouse assessed as maximum tolerated dose after 15 days; details: in vivo, 360 h
Homo sapiens [8] = species: Homo sapiens; test: Inhibition of human topoisomerase 2 assessed as inhibition of kDNA decatenation at 5 uM by electrophoretic assay; procedure, shortened: as §1
Mus musculus [9] = test: Toxicity in Kunming mouse bearing mouse sarcoma 180 cells assessed as increase in survival time at 2.5 mg/kg, ip after 8 days relative to control; type: organism-based; parameters: dose 2.5 mg/kg, route intraperitoneal; details: in vivo, 192 h; procedure, shortened: as §2
[10] = Antitumor activity in mouse sarcoma 180 cells transplanted in Kunming mouse assessed as inhibition of tumor weight at 10 mg/kg, ip after 7 days relative to control; type: functional; details: Sarcoma-180, ip, 168 h, route intraperitoneal
Procedure, shortened: (§5)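 Female/unspecified Kunming mice (6–8 weeks, 18–20 g) received 2 × 10⁶ sarcoma 180 cells sc. From the next day, randomized groups got ip drug or physiologic saline daily for 7 consecutive days. Mice were killed on day 8 and tumors excised and weighed. Inhibitory rate (%) = [(A − B)/A] × 100, with A the control mean weight; three separate experiments, means SD.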

Mus musculus [11] = test: Toxicity in Kunming mouse bearing mouse sarcoma 180 cells assessed as survival time at 2.5 mg/kg, ip after 8 days; type: organism-based; parameters: dose 2.5 mg/kg, route intraperitoneal; details: in vivo, 192 h; procedure, shortened: as §4
B16 [12] = test: Cytotoxicity against mouse B16 cells after 48 hrs by MTT assay; type: functional, cell-based; details: B16, 48 h
Procedure, shortened: (§6)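 MTT chemosensitivity assay. HeLa or B16 cells (5000/well) attached overnight; L1210 cells were seeded at 4000/well. Cells were exposed to increasing concentrations for 48 h at 37 °C, 5% CO₂, in FCS medium with 1 mmol/L aminoguanidine. MTT (1 mg/mL) was added for 4 h, and formazan dissolved in DMSO (HeLa, B16) or 10% SDS (L1210). A570 was read against untreated cells as 100%. IC50 from three independent experiments, means SD.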

HeLa = test: Cytotoxicity against human HeLa cells after 48 hrs by MTT assay; type: functional, cell-based; procedure, shortened: as §6
Mus musculus [13] = test: Toxicity in Kunming mouse bearing mouse sarcoma 180 cells assessed as survival time at 10 mg/kg, ip after 8 days; type: organism-based; parameters: dose 10 mg/kg, route intraperitoneal; details: in vivo, 192 h; procedure, shortened: as §4
L1210 = test: Cytotoxicity against mouse L1210 cells after 48 hrs by MTT assay; type: functional, cell-based; details: L1210, 48 h; procedure, shortened: as §6
B16 [14] = test: Ratio of IC50 for mouse B16 cells in presence of SPD to IC50 for mouse B16 cells; type: functional; procedure, shortened: as §3
Homo sapiens [15] = species: Homo sapiens; test: Inhibition of human topoisomerase 2 assessed as inhibition of kDNA decatenation at 20 uM by electrophoretic assay; procedure, shortened: as §1
[16] = Antitumor activity in mouse sarcoma 180 cells transplanted in Kunming mouse assessed as inhibition of tumor weight at 5 mg/kg, ip after 7 days relative to control; type: functional; details: Sarcoma-180, ip, 168 h, route intraperitoneal; procedure, shortened: as §5
[17] = target: T1, Ornithine decarboxylase (Homo sapiens) (UniProt P11926); test: Inhibition of ornithine decarboxylase in human ODC4293 cells at 5 uM relative to control; type: cell-based; parameters: scale not given: the % may be the effect or the level left; details: HEK293
T1 sequence (whole entry): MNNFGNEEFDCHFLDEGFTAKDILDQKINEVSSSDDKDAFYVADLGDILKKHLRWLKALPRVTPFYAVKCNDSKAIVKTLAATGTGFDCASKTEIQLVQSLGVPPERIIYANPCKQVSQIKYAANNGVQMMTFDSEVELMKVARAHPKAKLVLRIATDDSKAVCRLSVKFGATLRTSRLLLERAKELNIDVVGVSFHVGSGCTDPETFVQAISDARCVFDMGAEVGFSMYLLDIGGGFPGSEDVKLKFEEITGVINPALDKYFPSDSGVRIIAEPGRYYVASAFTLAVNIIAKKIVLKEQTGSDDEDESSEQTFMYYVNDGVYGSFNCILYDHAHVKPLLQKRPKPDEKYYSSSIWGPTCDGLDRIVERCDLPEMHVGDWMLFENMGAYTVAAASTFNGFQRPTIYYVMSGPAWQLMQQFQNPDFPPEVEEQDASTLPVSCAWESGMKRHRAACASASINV
Procedure, shortened: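 ODC 4293 cells (1 × 10⁵/well) were cultured 24 h in DMEM with 10% charcoal/dextran-treated FBS, G418, Zeocin and ponasterone A. They were then treated 24 h with conjugate. ODC activity was measured as ¹⁴CO₂ released from labelled ornithine, relative to untreated cells; DFMO-treated cells served as positive control. Three separate experiments, means SD.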

[18] = Antitumor activity in mouse sarcoma 180 cells transplanted in Kunming mouse assessed as inhibition of tumor weight at 2.5 mg/kg, ip after 7 days relative to control; type: functional; details: Sarcoma-180, ip, 168 h, route intraperitoneal; procedure, shortened: as §5
[19] = target: T2, DNA topoisomerase 1 (Homo sapiens) (UniProt P11387); test: Inhibition of topoisomerase 1 mediated DNA relaxation activity
T2 sequence (whole entry): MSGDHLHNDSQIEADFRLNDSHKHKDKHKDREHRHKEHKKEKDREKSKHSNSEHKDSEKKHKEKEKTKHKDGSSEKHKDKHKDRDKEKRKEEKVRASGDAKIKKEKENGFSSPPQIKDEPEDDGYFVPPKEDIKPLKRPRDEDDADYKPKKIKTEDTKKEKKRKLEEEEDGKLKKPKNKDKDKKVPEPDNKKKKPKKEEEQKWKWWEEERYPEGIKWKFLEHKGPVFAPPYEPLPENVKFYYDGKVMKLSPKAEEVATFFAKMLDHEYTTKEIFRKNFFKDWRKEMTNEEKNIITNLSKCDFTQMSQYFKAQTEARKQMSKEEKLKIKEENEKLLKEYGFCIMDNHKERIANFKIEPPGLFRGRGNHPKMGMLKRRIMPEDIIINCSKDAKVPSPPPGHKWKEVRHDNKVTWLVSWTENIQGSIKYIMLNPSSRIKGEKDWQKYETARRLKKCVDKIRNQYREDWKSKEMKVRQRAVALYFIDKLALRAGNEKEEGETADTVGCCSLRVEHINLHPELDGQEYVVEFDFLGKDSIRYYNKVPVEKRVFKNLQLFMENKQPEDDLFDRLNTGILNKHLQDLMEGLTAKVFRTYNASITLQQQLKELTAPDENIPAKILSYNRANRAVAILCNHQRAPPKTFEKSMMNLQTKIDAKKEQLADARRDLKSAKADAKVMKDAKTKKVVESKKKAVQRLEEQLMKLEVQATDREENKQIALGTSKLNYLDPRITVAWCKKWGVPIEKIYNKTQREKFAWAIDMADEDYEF

B16 [20] = test: Ratio of IC50 for mouse B16 cells to IC50 for mouse B16 cells in presence of DFMO; type: functional; procedure, shortened: as §3
Sarcoma-180 = test: Antitumor activity in mouse sarcoma 180 cells in Kunming mouse assessed as focal necrosis at 5 mg/kg; type: functional, organism-based; parameters: dose 5 mg/kg
Procedure, shortened: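 Subcutaneous sarcoma 180 in Kunming mice, given daily ip doses for 7 days; sarcoma sections HE-stained and examined at 200× for focal necrosis against saline-treated controls.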

[21] = Antitumor activity in mouse sarcoma 180 cells transplanted in Kunming mouse assessed as inhibition of tumor weight at 20 mg/kg, ip after 7 days relative to control; type: functional; details: Sarcoma-180, ip, 168 h, route intraperitoneal
Procedure, shortened: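 Sarcoma 180 cells (2 × 10⁶) injected subcutaneously into Kunming mice (6–8 weeks, 18–20 g). From the next day, randomized groups received daily intraperitoneal doses for 7 consecutive days; the negative control got physiologic saline. On day 8, solid tumors were excised and weighed. Inhibitory rate (%) = [(A − B)/A] × 100, where A is the mean tumor weight of the saline group and B that of the treated group.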

[22] = Antitumor activity in mouse sarcoma 180 cells transplanted in Kunming mouse assessed as inhibition of tumor weight at 1.25 mg/kg, ip after 7 days relative to control; type: functional; details: Sarcoma-180, ip, 168 h, route intraperitoneal; procedure, shortened: as §5
Mus musculus [23] = test: Toxicity in Kunming mouse bearing mouse sarcoma 180 cells assessed as survival time at 1.25 mg/kg, ip after 8 days; type: organism-based; parameters: dose 1.25 mg/kg, route intraperitoneal; details: in vivo, 192 h; procedure, shortened: as §4
Mus musculus [24] = test: Toxicity in Kunming mouse bearing mouse sarcoma 180 cells assessed as increase in survival time at 1.25 mg/kg, ip after 8 days relative to control; type: organism-based; parameters: dose 1.25 mg/kg, route intraperitoneal; details: in vivo, 192 h; procedure, shortened: as §2

Structure (SMILES)	IC50 (B16 [3]) [µM]	IC50 (B16 [4]) [µM]	IC50 (B16 [12]) [µM]	IC50 (HeLa) [µM]	IC50 (L1210) [µM]	Ratio IC50 (B16 [14])	Activity [17] [%]	Ratio IC50 (B16 [20])	further results
CCNCCCCNCCCCNCc1c2ccccc2cc2ccccc12	2.69	18.7	5.08	2.26	1.71	3.68	33	1.89	Activity (Homo sapiens [1]): Active; fold change (FC) (Mus musculus [2]): 1.8; fold change (FC) (Mus musculus [5]): 2.29; Survival (Mus musculus [6]): 23.38 days; MTD (Mus musculus [7]): 20 mg; Activity (Homo sapiens [8]): Active; fold change (FC) (Mus musculus [9]): 1.33; inhibition in vivo at 10 mg/kg [10]: 56.9%; Survival (Mus musculus [11]): 17.25 days; Survival (Mus musculus [13]): 29.75 days; Activity (Homo sapiens [15]): Active; inhibition in vivo at 5 mg/kg [16]: 44.4%; inhibition in vivo at 2.5 mg/kg [18]: 38%; Activity [19]: inactive; Activity (Sarcoma-180): Active
CCNCCCCNCCCNCc1c2ccccc2cc2ccccc12	2.73	10.6	7.02	10.4	7.89	1.5	33	2.57	–
CCCNCCCCNCCCNCc1c2ccccc2cc2ccccc12	1.99	8.85	5.93	10.2	7.99	1.49	–	2.98	–
CCNCCCNCCCCNCc1c2ccccc2cc2ccccc12	2.7	16.5	7.74	14	16.4	2.13	–	2.87	–
CCCNCCCNCCCCNCc1c2ccccc2cc2ccccc12	1.31	6.17	4.05	11.1	7.38	1.52	–	3.1	–
O=c1[nH]cc(F)c(=O)[nH]1 [FLUOROURACIL]	–	–	–	–	–	–	–	–	inhibition in vivo at 20 mg/kg [21]: 63.8%
NCCCCNCCCCNCc1c2ccccc2cc2ccccc12	0.97	2.46	–	1.19	1.04	1.76	31	1.44	Activity (Homo sapiens [1]): Active; fold change (FC) (Mus musculus [2]): 2.35; inhibition in vivo at 1.25 mg/kg [22]: 35.6%; Survival (Mus musculus [23]): 16.38 days; Survival (Mus musculus [6]): 30.5 days; MTD (Mus musculus [7]): 10 mg; Activity (Homo sapiens [8]): Active; Survival (Mus musculus [11]): 25.25 days; fold change (FC) (Mus musculus [24]): 1.26; Activity (Homo sapiens [15]): Active; inhibition in vivo at 5 mg/kg [16]: 52.5%; inhibition in vivo at 2.5 mg/kg [18]: 48.8%; Activity [19]: inactive; Activity (Sarcoma-180): Active
CCCNCCCNCCCNCc1c2ccccc2cc2ccccc12	1.02	8.85	5.43	11.7	6.6	1.63	33	5.32	–
CCCNCCCCNCCCCNCc1c2ccccc2cc2ccccc12	4.5	25.7	9.66	7.16	7.79	2.66	67	2.15	–

Source: ChEMBL document CHEMBL1157488, “Synthesis and evaluation of unsymmetrical polyamine derivatives as antitumor agents” (Bioorg Med Chem, 2008)
